As a reminder, the MIC50 is an inhibitory concentration at the 50% level, which refers to growth in some studies and to a panel of isolates in others. By IC50 is commonly meant the midpoint of a concentration-inhibition curve. A higher IC50 goes with lower potency. In general, inhibition refers to the change of the read-out against control, counted positive when it falls.

Converted amounts (≈) assume the structure as drawn. The source made the active and inactive calls. No cut-off for these calls is given here.

The first data set has as its system Toxoplasma gondii. Nature of the data set: Antiparasitic activity against tachyzoite of Toxoplasma gondii RH expressing yellow fluorescent protein infected in human foreskin fibroblasts after 72 hrs by fluorescence assay.
Settings: not given
`CCCc1cc(-c2ccc(Oc3ccc(CNC(=O)c4cc(C)on4)cc3O)c(Cl)c2)no1`: the MIC50 turned out to be 4 µM (≈ 1.87 µg/mL).
The same measure, in the same setting: in the case of `Oc1cc(Cl)ccc1Oc1ccc(Cl)cc1Cl` [TRICLOSAN] it was 5 µM (≈ 1.45 µg/mL).

Another data set has as its system Plasmodium falciparum. In words: Antiplasmodial activity against blood stage of drug-sensitive Plasmodium falciparum D6. It counts as functional.
Settings: not given
The gist of the method: (§1)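 Blood-stage parasites tested in a dose-response growth inhibition assay; values reported in ng/ml.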
As for `CCCc1cc(-c2ccc(Oc3ccc(CNC(=O)c4cc(C)on4)cc3O)c(Cl)c2)no1`, the Activity is >10000 ng/mL.
The same measure, in the same setting: for `N#Cc1ccc(Oc2ccc(-c3cc(CCO)on3)cc2Cl)c(O)c1` the value was >10000 ng/mL.
The same measure, in the same setting: in the case of `CCCc1cc(-c2ccc(Oc3ccc(C#N)cc3O)c(Cl)c2)no1` it was > 2440 ng/mL; in that of `Oc1cc(Cl)ccc1Oc1ccc(Cl)cc1Cl` [TRICLOSAN], “inactive”.

Another data set deals with Toxoplasma gondii. In words: Antiparasitic activity against tachyzoite of Toxoplasma gondii RH expressing yellow fluorescent protein infected in human foreskin fibroblasts after 72 hrs by bacterial beta-galactosidase reporter gene assay. The class given is functional.
Settings: not given
For orientation: Reporter assays use an easily measured gene product as a stand-in for the process of interest.
Compound `N#Cc1ccc(Oc2ccc(-c3cc(CCO)on3)cc2Cl)c(O)c1` had an MIC50 of 8 µM (≈ 2.85 µg/mL).
The compound `CCCc1cc(-c2ccc(Oc3ccc(C#N)cc3O)c(Cl)c2)no1` yielded an MIC50 of 4 µM (≈ 1.42 µg/mL).

In the next data set the test system is HFF. Nature of the data set: Cytotoxicity against HFF after 72 hrs by WST-1 assay. As to conditions: human. The class given is cell-based. The gist of the method:
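Uninfected human foreskin fibroblast host cells were incubated with compounds for 72 h. Viability was then assessed by WST-1 staining. The effect of DMSO levels in the culture medium was assessed alongside.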
Consider `CCCc1cc(-c2ccc(Oc3ccc(CNC(=O)c4cc(C)on4)cc3O)c(Cl)c2)no1`, for which the Activity is > 10 µM.
Still for that read-out and setting: for `N#Cc1ccc(Oc2ccc(-c3cc(CCO)on3)cc2Cl)c(O)c1` the value was > 10 µM; for `CCCc1cc(-c2ccc(Oc3ccc(C#N)cc3O)c(Cl)c2)no1`, > 10 µM.
Same read-out and setting: for `Oc1cc(Cl)ccc1Oc1ccc(Cl)cc1Cl` [TRICLOSAN] the value was > 10 µM.

In a further data set the test system is Plasmodium falciparum. In words: Antiplasmodial activity against blood stage of drug-resistant Plasmodium falciparum TM91C235.
Settings: not given
The class given is functional. The procedure, abridged:
as §1
`CCCc1cc(-c2ccc(Oc3ccc(C#N)cc3O)c(Cl)c2)no1`: the outcome was inactive.
Still for that read-out and setting: in the case of `Oc1cc(Cl)ccc1Oc1ccc(Cl)cc1Cl` [TRICLOSAN] it was “inactive”.

The target of a further data set is T1, Enoyl-acyl carrier reductase (Toxoplasma gondii, UniProt Q6UCJ9).
T1 sequence (Q6UCJ9 whole entry): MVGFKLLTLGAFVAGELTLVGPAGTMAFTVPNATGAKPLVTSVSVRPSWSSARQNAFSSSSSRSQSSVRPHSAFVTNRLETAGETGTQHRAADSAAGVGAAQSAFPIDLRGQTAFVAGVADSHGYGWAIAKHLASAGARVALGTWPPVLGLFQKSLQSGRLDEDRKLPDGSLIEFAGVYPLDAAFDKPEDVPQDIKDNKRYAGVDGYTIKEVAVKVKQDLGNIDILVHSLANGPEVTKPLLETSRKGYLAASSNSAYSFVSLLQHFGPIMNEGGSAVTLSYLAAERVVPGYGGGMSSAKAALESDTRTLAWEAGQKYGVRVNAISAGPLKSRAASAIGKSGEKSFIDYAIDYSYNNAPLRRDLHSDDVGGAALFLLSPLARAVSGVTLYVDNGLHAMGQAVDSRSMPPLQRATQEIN
In words: Inhibition of Toxoplasma gondii enoyl acyl-carrier protein reductase.
Settings: not given
As to `Cc1cc(C(=O)NCc2ccc(Oc3ccc(Cl)cc3Cl)c(O)c2)no1`, the IC50 amounted to 19 nM.
The same measure, in the same setting: in the case of `CCCc1cc(-c2ccc(Oc3ccc(CNC(=O)c4cc(C)on4)cc3O)c(Cl)c2)no1` it was 137 nM.
In turn, `N#Cc1ccc(Oc2ccc(-c3cc(CCO)on3)cc2Cl)c(O)c1` had a concentration for half-maximal inhibition (IC50) of 34 nM.
Compound `CCCc1cc(-c2ccc(Oc3ccc(C#N)cc3O)c(Cl)c2)no1` yielded an IC50 of 29 nM.

Another data set addresses T2, Enoyl-acyl carrier reductase (Toxoplasma gondii) (UniProt Q6UCJ9).
T2 sequence (whole entry): T1 sequence (Q6UCJ9 whole entry)
Nature of the data set: Inhibition of Toxoplasma gondii enoyl acyl-carrier protein reductase at 1 uM.
Settings: not given
With `CCCc1cc(-c2ccc(Oc3ccc(CNC(=O)c4cc(C)on4)cc3O)c(Cl)c2)no1`, the inhibition was determined as 89%.
On the same count and under the same terms, for `N#Cc1ccc(Oc2ccc(-c3cc(CCO)on3)cc2Cl)c(O)c1` the value was 94%; for `CCCc1cc(-c2ccc(Oc3ccc(C#N)cc3O)c(Cl)c2)no1`, 94%.
Consider `Oc1cc(Cl)ccc1Oc1ccc(Cl)cc1Cl` [TRICLOSAN], for which the inhibition turned out to be 98%.

Source of the values: ChEMBL document CHEMBL2390941 (Bioorg Med Chem Lett, 2013).
